Molecules are shown by their SMILES. Square brackets hold non-standard residues; d marks the D form. Peptide text beside a SMILES is read from it. hPhe = N[C@@H](CCc1ccccc1)C(=O)O; Nle = CCCC[C@H](N)C(=O)O; Dap = NC[C@H](N)C(=O)O

4 compounds from ChEMBL document CHEMBL4145669 (J Med Chem, 2018) can be followed below.

Experiment [1] addresses Melanocyte-stimulating hormone receptor (Mus musculus, UniProt Q01727). In words: Agonist activity at mouse MC1R expressed in HEK293 cells incubated for 2 hrs by AlphaScreen cAMP assay. The class given is functional, cell-based. The essentials:
(§1)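 HEK293 cells stably expressing mouse MC1R, about 90% confluent, were detached with Versene and suspended at 10,000 cells/μL in stimulation buffer (HBSS, 0.5 mM IBMX, 5 mM HEPES, 0.1% BSA, pH 7.4) with anti-cAMP acceptor beads. Compound was added for 2 h at room temperature in the dark, then donor beads/biotinylated cAMP in lysis buffer for 2 h, followed by AlphaScreen read. Doses went up to 100 μM in duplicate wells, ≥3 experiments. EC50 came from nonlinear regression, with efficacy as a percent of NDP-MSH.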

Experiment [2] deals with Melanocyte-stimulating hormone receptor (Mus musculus) (UniProt Q01727). In words: Agonist activity at mouse MC1R expressed in HEK293 cells incubated for 2 hrs by AlphaScreen cAMP assay relative to NDP-MSH. The class given is functional, cell-based. The essentials: as §1
Melanocyte-stimulating hormone receptor (Mus musculus), sequence (Q01727 whole entry, looked up): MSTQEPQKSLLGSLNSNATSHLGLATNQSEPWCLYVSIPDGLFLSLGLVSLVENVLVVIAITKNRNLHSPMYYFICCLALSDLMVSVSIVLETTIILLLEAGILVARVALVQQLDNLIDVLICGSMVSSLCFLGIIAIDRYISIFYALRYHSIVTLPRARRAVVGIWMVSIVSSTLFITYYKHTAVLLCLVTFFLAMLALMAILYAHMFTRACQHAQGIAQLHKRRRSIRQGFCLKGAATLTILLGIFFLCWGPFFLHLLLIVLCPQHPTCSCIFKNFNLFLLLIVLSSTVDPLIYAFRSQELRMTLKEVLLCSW
The target in another experiment is Melanocortin receptor 5 (Mus musculus, UniProt P41149). The experiment is described as follows: Inverse agonist activity at mouse MC5R expressed in HEK293 cells incubated for 2 hrs by AlphaScreen cAMP assay. The format is functional, cell-based. The essentials:
(§2)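 In the mouse MC5R HEK293 stable line, cells in IBMX-containing stimulation buffer with anti-cAMP acceptor beads were exposed to compound at up to 100 μM for 2 h at room temperature in the dark. Donor beads/biotinylated cAMP were then added for 2 h before AlphaScreen reading. Signal was normalized to basal response to give a percent difference from basal. Duplicate wells, ≥3 independent experiments.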

The target of experiment [3] is Melanocortin receptor 5 (Mus musculus) (UniProt P41149). In words: Inverse agonist activity at mouse MC5R expressed in HEK293 cells at 100 uM incubated for 2 hrs by AlphaScreen cAMP assay. The format is functional, cell-based. The essentials:
as §2

The target of experiment [4] is Melanocortin receptor 3 (Mus musculus) (UniProt P33033). The experiment is described as follows: Agonist activity at mouse MC3R expressed in HEK293 cells at 100 uM incubated for 2 hrs by AlphaScreen cAMP assay relative to untreated control. The format is functional, cell-based.
Melanocortin receptor 3 (Mus musculus), sequence (P33033 whole entry): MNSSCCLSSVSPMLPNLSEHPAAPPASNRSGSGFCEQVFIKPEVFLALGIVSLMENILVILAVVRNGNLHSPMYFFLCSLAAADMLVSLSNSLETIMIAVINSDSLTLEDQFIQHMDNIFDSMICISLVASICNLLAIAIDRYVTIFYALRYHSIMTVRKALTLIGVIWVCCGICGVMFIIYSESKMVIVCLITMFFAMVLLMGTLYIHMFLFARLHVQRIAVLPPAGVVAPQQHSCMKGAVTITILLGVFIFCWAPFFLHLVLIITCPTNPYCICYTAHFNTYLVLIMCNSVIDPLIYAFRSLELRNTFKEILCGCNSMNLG
The target of experiment [5] is Melanocortin receptor 4 (Mus musculus) (UniProt P56450). In words: Agonist activity at mouse MC4R expressed in HEK293 cells at 100 uM incubated for 2 hrs by AlphaScreen cAMP assay relative to untreated control. The class given is functional, cell-based.
Melanocortin receptor 4 (Mus musculus), sequence (P56450 whole entry): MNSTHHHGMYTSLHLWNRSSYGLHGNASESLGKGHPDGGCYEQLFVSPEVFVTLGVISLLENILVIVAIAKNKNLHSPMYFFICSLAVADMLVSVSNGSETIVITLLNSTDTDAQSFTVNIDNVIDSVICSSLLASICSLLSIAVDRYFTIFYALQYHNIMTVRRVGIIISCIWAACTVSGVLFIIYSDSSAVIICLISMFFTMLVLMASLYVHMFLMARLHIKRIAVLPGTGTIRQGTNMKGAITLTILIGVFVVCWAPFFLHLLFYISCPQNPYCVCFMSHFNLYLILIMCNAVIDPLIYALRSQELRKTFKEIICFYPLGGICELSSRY
The target in another experiment is Melanocortin receptor 3 (Mus musculus, UniProt P33033). In words: Antagonist activity at mouse MC3R expressed in HEK293 cells assessed as reduction in NDP-MSH-induced response incubated for 2 hrs by AlphaScreen cAMP assay based Schild analysis. The class given is functional, cell-based. Particulars: read-out: pA2 (converted).
Melanocortin receptor 3, sequence (P33033 whole entry): as the sequence (P33033 whole entry) above
The target of the next experiment is Melanocortin receptor 4 (Mus musculus, UniProt P56450). The experiment is described as follows: Antagonist activity at mouse MC4R expressed in HEK293 cells assessed as reduction in NDP-MSH-induced response incubated for 2 hrs by AlphaScreen cAMP assay based Schild analysis. Particulars: read-out: pA2 (converted). The format is functional, cell-based.
Melanocortin receptor 4, sequence (P56450 whole entry): as the sequence (P56450 whole entry) above
The species named for the next experiment is Mus musculus. The experiment is described as follows: Selectivity index, ratio of pA2 for antagonist activity at mouse MC3R expressed in HEK293 cells to pA2 for antagonist activity at mouse MC4R expressed in HEK293 cells. The format is cell-based.
Experiment [6] has as its target Melanocyte-stimulating hormone receptor (Mus musculus) (UniProt Q01727). The experiment is described as follows: Agonist activity at mouse MC1R expressed in HEK293 cells at 100 uM incubated for 2 hrs by AlphaScreen cAMP assay relative to NDP-MSH. The class given is functional, cell-based. The essentials:
as §1

Experiment [7] deals with Melanocortin receptor 4 (Mus musculus) (UniProt P56450). In words: Potency index, ratio of pA2 for test compound to pA2 for AGRP for antagonist activity at mouse MC4R expressed in HEK293 cells assessed as reduction in NDP-MSH-induced response incubated for 2 hrs by AlphaScreen cAMP assay based Schild analysis. The class given is functional, cell-based.

Melanocortin receptor 5, sequence (P41149 whole entry): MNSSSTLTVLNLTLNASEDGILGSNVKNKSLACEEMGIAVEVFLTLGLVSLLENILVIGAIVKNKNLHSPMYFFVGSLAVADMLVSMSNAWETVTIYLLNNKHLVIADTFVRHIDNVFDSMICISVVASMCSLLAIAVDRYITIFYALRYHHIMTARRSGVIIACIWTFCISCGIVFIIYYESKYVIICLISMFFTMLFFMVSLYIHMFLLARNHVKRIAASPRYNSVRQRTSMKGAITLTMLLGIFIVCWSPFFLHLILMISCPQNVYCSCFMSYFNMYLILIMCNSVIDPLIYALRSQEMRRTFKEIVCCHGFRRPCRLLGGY
Melanocortin receptor 5 (Mus musculus), sequence (P41149 whole entry): as above
Melanocyte-stimulating hormone receptor, sequence (Q01727 whole entry): as the sequence (Q01727 whole entry, looked up) above

Consider `N=C(N)NCCC[C@@H]1NC(=O)[C@@H]2CCCN2C(=O)[C@H]2CCCN2C(=O)[C@H](Cc2ccccc2)NC(=O)[C@H](CO)NC(=O)[C@H](CN)NC(=O)[C@H](Cc2ccccc2)NC(=O)[C@H](Cc2ccccc2)NC1=O`, for which the concentration giving a half-maximal response (EC50) in experiment [1] was 600 nM; on Melanocortin receptor 5, more than 100000 nM. In addition, the Activity in experiment [2] was 85%; in experiment [3] it was less than 20%; in experiment [4], less than 20%; in experiment [5], less than 20%. In addition, the Kb on Melanocortin receptor 3 was 158 nM; on Melanocortin receptor 4 it was 0.794 nM. Further, in the experiment listed under Mus musculus, the Ratio worked out at 170.

Turning to `C[C@@H]1NC(=O)[C@H](CN)NC(=O)[C@H](CCc2ccccc2)NC(=O)[C@H](Cc2ccccc2)NC(=O)[C@H](CCCNC(=N)N)NC(=O)[C@@H]2CCCN2C(=O)[C@H]2CCCN2C(=O)[C@H](Cc2ccccc2)NC1=O`, the 50% effective concentration (EC50) was 560 nM in experiment [1] and more than 100000 nM at Melanocortin receptor 5. The Activity was 70% in experiment [2], less than 20% in [3], less than 20% in experiment [4] and less than 20% in experiment [5]. Moreover, the Kb on Melanocortin receptor 3 is 79.4 nM; at Melanocortin receptor 4, 0.794 nM. In the experiment filed under Mus musculus, the Ratio was 100.

On to `CCCC[C@@H]1NC(=O)[C@H](CO)NC(=O)[C@H](CC(N)=O)NC(=O)[C@H](CCc2ccccc2)NC(=O)[C@H](Cc2ccccc2)NC(=O)[C@H](CCCNC(=N)N)NC(=O)[C@@H]2CCCN2C(=O)[C@H]2CCCN2C1=O` (cyclo(RF[hPhe]NS[Nle][dP]P)), for which the 50% effective concentration (EC50) (in experiment [1]; on Melanocortin receptor 5) was more than 100000 nM each time. The Activity in experiment [6], in experiment [3], in experiment [4] and in experiment [5] was less than 20% throughout. In addition, the Kb on Melanocortin receptor 3 is 501 nM; on Melanocortin receptor 4, 0.631 nM. Also, the Ratio was 790 in the experiment filed under Mus musculus and 3 to 6 in experiment [7].

Take `CCCC[C@@H]1NC(=O)[C@H](CO)NC(=O)[C@H](CN)NC(=O)[C@H](CCc2ccccc2)NC(=O)[C@H](Cc2ccccc2)NC(=O)[C@H](CCCNC(=N)N)NC(=O)[C@@H]2CCCN2C(=O)[C@H]2CCCN2C1=O` (cyclo(RF[hPhe][Dap]S[Nle][dP]P)): the 50% effective concentration (EC50) (in experiment [1]; on Melanocortin receptor 5) was more than 100000 nM each time. For the same compound, the Activity in experiment [6], in experiment [3], in [4] and in [5] was less than 20% in each case. In addition, the results for the Kb on Melanocortin receptor 3 and at Melanocortin receptor 4 were 200 nM and 0.316 nM, respectively. Also, the Ratio in the experiment filed under Mus musculus is 630; in experiment [7], 3 to 6.
